Source: ChEMBL document CHEMBL1255409, “In vitro activity of ceftaroline against 623 diverse strains of anaerobic bacteria” (2010)
≈ marks a conversion by molar mass, not a printed value.

Legend:
Prevotella denticola = test: Antimicrobial activity against Prevotella denticola under anaerobic conditions after 44 hrs by CLSI-M11-47 protocol based agar dilution method; format: functional
In short: (§1)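 Clinical isolates were stored at −70°C in 20% skim milk and identified phenotypically or by partial 16S rRNA sequencing. Each strain was subcultured twice from frozen stock. Cell paste from 48-h cultures was suspended in brucella broth to a 0.5 McFarland standard. About 10^5 CFU per spot were applied by Steers replicator to agar dilution plates prepared on the day of testing. Plates were incubated 44 h at 37°C in an anaerobic chamber. MIC was taken as the lowest concentration giving complete inhibition or marked reduction of growth versus the drug-free control.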

Lacticaseibacillus casei = test: Antimicrobial activity against Lactobacillus casei under anaerobic conditions after 44 hrs by CLSI-M11-47 protocol based agar dilution method; format: functional; in short: as §1
Actinomyces turicensis = test: Antimicrobial activity against Actinomyces turicensis under anaerobic conditions after 44 hrs by CLSI-M11-47 protocol based agar dilution method; format: functional; conditions: Schaalia turicensis
In short: (§2)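 Reference agar dilution per CLSI M11-A7 with plates made on test day. Clinical isolates were stored at −70°C in 20% skim milk, subcultured twice, and 48-h cell paste was suspended in brucella broth to 0.5 McFarland. About 10^5 CFU/spot was applied with a Steers replicator. Plates were incubated 44 h at 37°C anaerobically. MIC was the lowest concentration giving complete inhibition or marked growth reduction versus the drug-free control.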

Prevotella tannerae = test: Antimicrobial activity against Prevotella tannerae under anaerobic conditions after 44 hrs by CLSI-M11-47 protocol based agar dilution method; format: functional; conditions: Alloprevotella tannerae; in short: as §1
Eubacterium limosum = test: Antimicrobial activity against Eubacterium limosum under anaerobic conditions after 44 hrs by CLSI-M11-47 protocol based agar dilution method; format: functional; in short: as §2
Gemella morbillorum = test: Antimicrobial activity against Gemella morbillorum under anaerobic conditions after 44 hrs by CLSI-M11-47 protocol based agar dilution method; format: functional; in short: as §1
Parvimonas micra = test: Antimicrobial activity against Parvimonas micra under anaerobic conditions after 44 hrs by CLSI-M11-47 protocol based agar dilution method; format: functional; in short: as §1
[1] = system: Peptostreptococcus anaerobius; test: Antimicrobial activity against Peptostreptococcus anaerobius under anaerobic conditions after 44 hrs by CLSI-M11-47 protocol based agar dilution method; format: functional; in short: as §1
[2] = system: Porphyromonas asaccharolytica; test: Antimicrobial activity against Porphyromonas asaccharolyticus under anaerobic conditions after 44 hrs by CLSI-M11-47 protocol based agar dilution method; format: functional; in short: as §1
Prevotella corporis = test: Antimicrobial activity against Prevotella corporis under anaerobic conditions after 44 hrs by CLSI-M11-47 protocol based agar dilution method; format: functional; in short: as §1
Bacteroides fragilis [3] = test: Antimicrobial activity against Bacteroides fragilis spp. under anaerobic conditions after 44 hrs by CLSI-M11-47 protocol based agar dilution method; format: functional; in short: as §2
[4] = system: Enterocloster clostridioformis; test: Antimicrobial activity against Clostridium clostridioforme under anaerobic conditions after 44 hrs by CLSI-M11-47 protocol based agar dilution method; format: functional; in short: as §2
[5] = system: Bacteroides thetaiotaomicron; test: Antimicrobial activity against Bacteroides thetaiotaomicron under anaerobic conditions after 44 hrs by CLSI-M11-47 protocol based agar dilution method; format: functional; in short: as §2
Slackia exigua = test: Antimicrobial activity against Slackia exigua under anaerobic conditions after 44 hrs by CLSI-M11-47 protocol based agar dilution method; format: functional; in short: as §1
[6] = system: Fusobacterium necrophorum; test: Antimicrobial activity against Fusobacterium necrophorum under anaerobic conditions after 44 hrs by CLSI-M11-47 protocol based agar dilution method; format: functional; in short: as §2
Bacteroides fragilis [7] = test: Antimicrobial activity against Bacteroides fragilis under anaerobic conditions after 44 hrs by CLSI-M11-47 protocol based agar dilution method; format: functional; in short: as §2
[8] = system: Parabacteroides distasonis; test: Antimicrobial activity against Bacteroides distasonis under anaerobic conditions after 44 hrs by CLSI-M11-47 protocol based agar dilution method; format: functional; in short: as §2
Hoylesella loescheii = test: Antimicrobial activity against Prevotella loescheii under anaerobic conditions after 44 hrs by CLSI-M11-47 protocol based agar dilution method; format: functional; in short: as §1
Cutibacterium acnes = test: Antimicrobial activity against Propionibacterium acnes under anaerobic conditions after 44 hrs by CLSI-M11-47 protocol based agar dilution method; format: functional; in short: as §1
Actinomyces israelii = test: Antimicrobial activity against Actinomyces israelii under anaerobic conditions after 44 hrs by CLSI-M11-47 protocol based agar dilution method; format: functional; in short: as §2
Anaerococcus vaginalis = test: Antimicrobial activity against Anaerococcus vaginalis under anaerobic conditions after 44 hrs by CLSI-M11-47 protocol based agar dilution method; format: functional; in short: as §2
[9] = system: Actinomyces neuii subsp. anitratus; test: Antimicrobial activity against Actinomyces neuii subsp. anitratus under anaerobic conditions after 44 hrs by CLSI-M11-47 protocol based agar dilution method; format: functional, Winkia neuii subsp. anitrata; conditions: Winkia neuii; in short: as §2
Veillonella = test: Antimicrobial activity against Veillonella spp. under anaerobic conditions after 44 hrs by CLSI-M11-47 protocol based agar dilution method; format: functional; in short: as §1
Porphyromonas somerae = test: Antimicrobial activity against Porphyromonas somerae under anaerobic conditions after 44 hrs by CLSI-M11-47 protocol based agar dilution method; format: functional; in short: as §1
Anaerococcus octavius = test: Antimicrobial activity against Anaerococcus octavius under anaerobic conditions after 44 hrs by CLSI-M11-47 protocol based agar dilution method; format: functional; in short: as §2
Mogibacterium timidum = test: Antimicrobial activity against Mogibacterium timidum under anaerobic conditions after 44 hrs by CLSI-M11-47 protocol based agar dilution method; format: functional; in short: as §1
[Clostridium] innocuum = Antimicrobial activity against Clostridium […] under anaerobic conditions after 44 hrs by CLSI-M11-47 protocol based agar dilution method; format: functional; in short: as §2
Propionibacterium avidum = test: Antimicrobial activity against Propionibacterium avidum under anaerobic conditions after 44 hrs by CLSI-M11-47 protocol based agar dilution method; format: functional; conditions: Cutibacterium avidum; in short: as §1
Gemella sanguinis = test: Antimicrobial activity against Gemella sanguinis under anaerobic conditions after 44 hrs by CLSI-M11-47 protocol based agar dilution method; format: functional; in short: as §1
Bacteroides uniformis = test: Antimicrobial activity against Bacteroides uniformis under anaerobic conditions after 44 hrs by CLSI-M11-47 protocol based agar dilution method; format: functional; in short: as §2
Clostridium subterminale = test: Antimicrobial activity against Clostridium subterminale under anaerobic conditions after 44 hrs by CLSI-M11-47 protocol based agar dilution method; format: functional; in short: as §2
Clostridium hathewayi = test: Antimicrobial activity against Clostridium hathewayi under anaerobic conditions after 44 hrs by CLSI-M11-47 protocol based agar dilution method; format: functional; conditions: Hungatella hathewayi; in short: as §2

Q: For `CCC[C@@H]1C[C@@H](C(=O)N[C@@H]([C@H]2O[C@H](SC)[C@H](O)[C@@H](O)[C@H]2O)[C@H](C)Cl)N(C)C1` [CLINDAMYCIN], which MIC50 (Prevotella denticola) is on record?
A: ≤ 0.03 µg/mL

Q: And the MIC90 (Prevotella denticola)?
A: 128 µg/mL (≈ 301 µM)

Q: What about the MIC50 (Lacticaseibacillus casei) of the same compound?
A: 1 µg/mL (≈ 2.35 µM)

Q: And the MIC90 (Lacticaseibacillus casei)?
A: 2 µg/mL (≈ 4.71 µM)

Q: What about the MIC50 (Actinomyces turicensis) of the same compound?
A: 0.06 µg/mL (≈ 0.141 µM)

Q: And the MIC90 (Actinomyces turicensis)?
A: 128 µg/mL (≈ 301 µM)

Q: And the MIC50 (Prevotella tannerae)?
A: ≤ 0.03 µg/mL

Q: What about the MIC90 (Prevotella tannerae) of the same compound?
A: 128 µg/mL (≈ 301 µM)

Q: And the MIC50 (Eubacterium limosum)?
A: 0.06 µg/mL (≈ 0.141 µM)

Q: What about the MIC90 (Eubacterium limosum) of the same compound?
A: 2 µg/mL (≈ 4.71 µM)

Q: What about the MIC50 (Gemella morbillorum) of the same compound?
A: 0.125 µg/mL (≈ 0.294 µM)

Q: What about the MIC90 (Gemella morbillorum) of the same compound?
A: 64 µg/mL (≈ 151 µM)

Q: And the MIC50 (Parvimonas micra)?
A: 0.25 µg/mL (≈ 0.588 µM)

Q: And the MIC90 (Parvimonas micra)?
A: 16 µg/mL (≈ 37.6 µM)

Q: What about the MIC50 [1] of the same compound?
A: ≤ 0.03 µg/mL

Q: And the MIC90 [1]?
A: 0.25 µg/mL (≈ 0.588 µM)

Q: What about the MIC50 [2] of the same compound?
A: ≤ 0.03 µg/mL

Q: What about the MIC90 [2] of the same compound?
A: > 128 µg/mL

Q: And the MIC50 (Prevotella corporis)?
A: ≤ 0.03 µg/mL

Q: And the MIC90 (Prevotella corporis)?
A: 128 µg/mL (≈ 301 µM)

Q: What about the MIC50 (Bacteroides fragilis [3]) of the same compound?
A: 4 µg/mL (≈ 9.41 µM)

Q: And the MIC90 (Bacteroides fragilis [3])?
A: > 128 µg/mL

Q: And the MIC50 [4]?
A: 0.5 µg/mL (≈ 1.18 µM)

Q: What about the MIC90 [4] of the same compound?
A: 2 µg/mL (≈ 4.71 µM)

Q: And the MIC50 [5]?
A: 4 µg/mL (≈ 9.41 µM)

Q: What about the MIC90 [5] of the same compound?
A: 128 µg/mL (≈ 301 µM)

Q: And the MIC50 (Slackia exigua)?
A: 0.06 µg/mL (≈ 0.141 µM)

Q: And the MIC90 (Slackia exigua)?
A: 2 µg/mL (≈ 4.71 µM)

Q: And the MIC50 [6]?
A: ≤ 0.03 µg/mL

Q: What about the MIC90 [6] of the same compound?
A: 0.06 µg/mL (≈ 0.141 µM)

Q: What about the MIC50 (Bacteroides fragilis [7]) of the same compound?
A: 1 µg/mL (≈ 2.35 µM)

Q: And the MIC90 (Bacteroides fragilis [7])?
A: 128 µg/mL (≈ 301 µM)

Q: And the MIC50 [8]?
A: 4 µg/mL (≈ 9.41 µM)

Q: What about the MIC90 [8] of the same compound?
A: > 128 µg/mL

Q: And the MIC50 (Hoylesella loescheii)?
A: ≤ 0.03 µg/mL

Q: What about the MIC90 (Hoylesella loescheii) of the same compound?
A: 128 µg/mL (≈ 301 µM)

Q: And the MIC50 (Cutibacterium acnes)?
A: 0.125 µg/mL (≈ 0.294 µM)

Q: And the MIC90 (Cutibacterium acnes)?
A: 0.125 µg/mL (≈ 0.294 µM)

Q: What about the MIC50 (Actinomyces israelii) of the same compound?
A: 0.06 µg/mL (≈ 0.141 µM)

Q: And the MIC90 (Actinomyces israelii)?
A: 128 µg/mL (≈ 301 µM)

Q: And the MIC50 (Anaerococcus vaginalis)?
A: 0.125 µg/mL (≈ 0.294 µM)

Q: What about the MIC90 (Anaerococcus vaginalis) of the same compound?
A: 64 µg/mL (≈ 151 µM)

Q: What about the MIC50 [9] of the same compound?
A: 0.06 µg/mL (≈ 0.141 µM)

Q: What about the MIC90 [9] of the same compound?
A: 128 µg/mL (≈ 301 µM)

Q: What about the MIC50 (Veillonella) of the same compound?
A: 0.125 µg/mL (≈ 0.294 µM)

Q: What about the MIC90 (Veillonella) of the same compound?
A: 128 µg/mL (≈ 301 µM)

Q: What about the MIC50 (Porphyromonas somerae) of the same compound?
A: ≤ 0.03 µg/mL

Q: What about the MIC90 (Porphyromonas somerae) of the same compound?
A: > 128 µg/mL

Q: And the MIC50 (Anaerococcus octavius)?
A: 0.125 µg/mL (≈ 0.294 µM)

Q: What about the MIC90 (Anaerococcus octavius) of the same compound?
A: 64 µg/mL (≈ 151 µM)

Q: What about the MIC50 (Mogibacterium timidum) of the same compound?
A: 0.06 µg/mL (≈ 0.141 µM)

Q: What about the MIC90 (Mogibacterium timidum) of the same compound?
A: 2 µg/mL (≈ 4.71 µM)

Q: And the MIC50 ([Clostridium] innocuum)?
A: 0.5 µg/mL (≈ 1.18 µM)

Q: What about the MIC90 ([Clostridium] innocuum) of the same compound?
A: > 128 µg/mL

Q: What about the MIC50 (Propionibacterium avidum) of the same compound?
A: 0.25 µg/mL (≈ 0.588 µM)

Q: What about the MIC90 (Propionibacterium avidum) of the same compound?
A: 0.25 µg/mL (≈ 0.588 µM)

Q: And the MIC50 (Gemella sanguinis)?
A: 0.125 µg/mL (≈ 0.294 µM)

Q: And the MIC90 (Gemella sanguinis)?
A: 64 µg/mL (≈ 151 µM)

Q: What about the MIC50 (Bacteroides uniformis) of the same compound?
A: 4 µg/mL (≈ 9.41 µM)

Q: What about the MIC90 (Bacteroides uniformis) of the same compound?
A: > 128 µg/mL

Q: What about the MIC50 (Clostridium subterminale) of the same compound?
A: 2 µg/mL (≈ 4.71 µM)

Q: What about the MIC90 (Clostridium subterminale) of the same compound?
A: 128 µg/mL (≈ 301 µM)

Q: And the MIC50 (Clostridium hathewayi)?
A: 0.5 µg/mL (≈ 1.18 µM)

Q: What about the MIC90 (Clostridium hathewayi) of the same compound?
A: 2 µg/mL (≈ 4.71 µM)
